ChEMBL document CHEMBL3352771, “3-Cyano-3-aza-β-amino Acid Derivatives as Inhibitors of Human Cysteine Cathepsins” (ACS Med Chem Lett, 2014)

Columns and labels:
[1] = biological target: T1, Cathepsin S (Homo sapiens, UniProt P25774); assay: Inhibition of human cathepsin S using Z-Phe-Arg-AMC fluorogenic substrate fluorogenic substrate incubated for 60 mins
Method in brief: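 Z-Phe-Arg-AMC substrate at 40 μM final (0.74 × Km), monitored over 60 min. Duplicate runs at five inhibitor concentrations. Steady-state rates fitted by nonlinear regression, v_s = v0/(1+[I]/IC50). Ki converted using IC50/(1+[S]/Km).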
Target sequence in this assay (P25774 whole entry): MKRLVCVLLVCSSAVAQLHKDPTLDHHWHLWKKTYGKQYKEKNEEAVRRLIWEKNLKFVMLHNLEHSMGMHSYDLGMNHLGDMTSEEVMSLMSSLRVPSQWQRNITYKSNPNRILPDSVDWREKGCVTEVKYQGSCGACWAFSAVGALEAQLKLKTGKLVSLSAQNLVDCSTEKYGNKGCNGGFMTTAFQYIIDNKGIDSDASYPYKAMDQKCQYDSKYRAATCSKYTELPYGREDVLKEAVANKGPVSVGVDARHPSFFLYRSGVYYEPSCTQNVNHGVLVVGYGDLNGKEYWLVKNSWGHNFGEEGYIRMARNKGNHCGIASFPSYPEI

[2] = biological target: Cathepsin B (Homo sapiens, UniProt P07858); assay: Inhibition of human cathepsin B using Z-Arg-Arg-pNA chromogenic substrate fluorogenic substrate incubated for 30 mins
Method in brief: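 Chromogenic readout with Z-Arg-Arg-pNA at 500 μM final (0.45 × Km), followed over 30 min. Duplicate runs at five inhibitor concentrations. IC50 obtained by nonlinear regression of steady-state rates, v_s = v0/(1+[I]/IC50). Ki derived as IC50/(1+[S]/Km).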

[3] = biological target: Procathepsin L (Homo sapiens, UniProt P07711); assay: Inhibition of human cathepsin L using Z-Phe-Arg-pNA chromogenic substrate fluorogenic substrate incubated for 30 mins
Method in brief: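 Duplicate measurements at five inhibitor concentrations. IC50 from nonlinear regression of steady-state rates, v_s = v0/(1+[I]/IC50). Ki obtained as IC50/(1+[S]/Km).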

[4] = biological target: T1, Cathepsin S; assay: Inhibition of human cathepsin S assessed as second order rate constant using Z-Phe-Arg-AMC fluorogenic substrate incubated for 60 mins
Target sequence in this assay (P25774 115-331 limits assumed): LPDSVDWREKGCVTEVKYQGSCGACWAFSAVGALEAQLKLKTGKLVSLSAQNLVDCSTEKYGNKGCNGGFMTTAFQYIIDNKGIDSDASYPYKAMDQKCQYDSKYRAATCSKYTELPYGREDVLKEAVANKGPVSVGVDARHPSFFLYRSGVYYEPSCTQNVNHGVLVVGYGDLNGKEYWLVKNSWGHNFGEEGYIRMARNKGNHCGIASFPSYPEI

[5] = biological target: Cathepsin K (Homo sapiens) (UniProt P43235); assay: Inhibition of human cathepsin K assessed as second order rate constant using Z-Leu-Arg-AMC fluorogenic substrate incubated for 60 mins
[6] = biological target: T1, Cathepsin S; assay: Inhibition of human cathepsin S assessed half life for enzyme-inhibitor complex using Z-Phe-Arg-AMC fluorogenic substrate fluorogenic substrate incubated for 60 mins
Method in brief: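 Complex half-lives calculated from koff values for cathepsin K and cathepsin S. Progress curves used fluorescence emission at 440 nm with excitation at 360 nm. First-order rate constants kobs plotted against inhibitor concentration.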
Target sequence in this assay (P25774 115-331 limits assumed): as above

Chain of Procathepsin L (P07711 whole entry): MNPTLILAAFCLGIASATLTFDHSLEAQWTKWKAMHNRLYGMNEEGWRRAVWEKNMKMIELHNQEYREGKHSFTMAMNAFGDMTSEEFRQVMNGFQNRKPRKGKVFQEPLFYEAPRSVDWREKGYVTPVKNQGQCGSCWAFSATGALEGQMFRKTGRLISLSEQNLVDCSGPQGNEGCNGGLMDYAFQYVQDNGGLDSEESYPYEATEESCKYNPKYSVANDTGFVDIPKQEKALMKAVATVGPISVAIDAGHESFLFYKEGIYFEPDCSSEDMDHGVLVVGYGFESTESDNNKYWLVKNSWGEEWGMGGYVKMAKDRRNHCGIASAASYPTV
Chain of Cathepsin K (Homo sapiens) (P43235 whole entry, looked up): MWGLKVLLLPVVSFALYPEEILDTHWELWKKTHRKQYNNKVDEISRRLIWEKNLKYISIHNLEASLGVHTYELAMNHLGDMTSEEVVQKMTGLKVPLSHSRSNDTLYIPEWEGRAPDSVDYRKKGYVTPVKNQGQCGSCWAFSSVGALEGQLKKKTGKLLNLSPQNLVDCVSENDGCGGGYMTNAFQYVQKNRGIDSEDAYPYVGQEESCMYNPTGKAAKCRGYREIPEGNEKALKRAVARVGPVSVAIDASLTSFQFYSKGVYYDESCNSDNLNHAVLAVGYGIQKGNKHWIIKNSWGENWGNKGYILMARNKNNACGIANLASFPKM

In the case of `CCCN1CCN(c2ccc(C(=O)NC3(C(=O)NCC#N)CCCCC3)cc2)CC1` [BALICATIB], the Ki [1] is reported as 30100 nM, the Ki [2] is reported as 3800 nM and the Ki [3] is reported as 3260 nM.
With `CN(Cc1ccccc1)C(=O)CN(C#N)NC(=O)OC(C)(C)C` the Ki [1] was 0.176 nM, the K [4] was 1590 ×10³ /M/s and the Ki [2] was 0.459 nM. For the same compound, the Ki [3] was 228 nM and the K [5] was 28900 ×10³ /M/s.
`CN(C(=O)OC(C)(C)C)N(C#N)CC(=O)N1CCOCC1` was tested, and the Ki [1] was 793 nM, the K [4] was 0.461 ×10³ /M/s and the Ki [2] was 194 nM. For the same compound, the Ki [3] was 1690 nM and the K [5] was 4.05 ×10³ /M/s.
For `CC(C)(C)OC(=O)NN(C#N)CC(=O)N(Cc1ccccc1)Cc1ccccc1`, the Ki [1] was 0.13 nM, the K [4] was 2580 ×10³ /M/s and the Ki [2] was 0.406 nM. The Ki [3] was 185 nM and the K [5] was 52900 ×10³ /M/s.
For `CC(C)(C)OC(=O)NN(C#N)CC(=O)N1CCOCC1`, the Ki [1] was 0.777 nM, the K [4] was 757 ×10³ /M/s and the Ki [2] was 3.56 nM. The Ki [3] was 573 nM, the T1/2 [6] was 10 min and the K [5] was 19000 ×10³ /M/s.
